Results as given in ChEMBL document CHEMBL4184319, “Fluorescent-Labeled Selective Adenosine A2B Receptor Antagonist Enables Competition Binding Assay by Flow Cytometry” (J Med Chem, 2018).

Experiments:
Adenosine receptor A2b [1] = target: T1, Adenosine receptor A2b (Homo sapiens, UniProt P29275); assay: Antagonist activity at recombinant human adenosine A2B receptor expressed in CHO cell membranes assessed as inhibition of NECA-induced cAMP accumulation preincubated for 1 hr followed by NECA induction measured after 5 mins in presence of [3H]cAMP and bovine cAMP-binding protein by liquid scintillation counting method; format: functional
T1 sequence (P29275 whole entry): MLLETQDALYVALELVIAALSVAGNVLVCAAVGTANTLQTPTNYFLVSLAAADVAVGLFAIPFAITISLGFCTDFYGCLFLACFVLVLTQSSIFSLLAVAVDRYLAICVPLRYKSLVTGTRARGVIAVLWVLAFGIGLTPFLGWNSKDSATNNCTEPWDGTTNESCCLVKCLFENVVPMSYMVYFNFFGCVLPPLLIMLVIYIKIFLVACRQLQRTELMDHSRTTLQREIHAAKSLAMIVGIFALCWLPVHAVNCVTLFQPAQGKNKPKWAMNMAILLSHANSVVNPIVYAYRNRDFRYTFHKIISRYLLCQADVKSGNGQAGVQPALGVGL
How it was run: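 CHO cells stably expressing human A2BAR, pre-incubated with antagonist dilutions for 1 h at 37°C, then stimulated with NECA (10 µM final) for 5 min at 37°C. Reaction stopped with hot (90 °C) lysis solution (4 mM EDTA, 0.01 % Triton X100). cAMP quantified by radioactive competition with [³H]cAMP and bovine adrenal cAMP-binding protein. Response expressed as % of NECA response without antagonist. Means ± SEM, three independent experiments in duplicate.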

Adenosine receptor A3 = target: T2, Adenosine receptor A3 (Homo sapiens, UniProt P0DMS8); assay: Displacement of [3H]PSB-11 from recombinant human adenosine A3 receptor expressed in CHO cell membranes after 180 mins by liquid scintillation counting method
T2 sequence (P0DMS8 whole entry): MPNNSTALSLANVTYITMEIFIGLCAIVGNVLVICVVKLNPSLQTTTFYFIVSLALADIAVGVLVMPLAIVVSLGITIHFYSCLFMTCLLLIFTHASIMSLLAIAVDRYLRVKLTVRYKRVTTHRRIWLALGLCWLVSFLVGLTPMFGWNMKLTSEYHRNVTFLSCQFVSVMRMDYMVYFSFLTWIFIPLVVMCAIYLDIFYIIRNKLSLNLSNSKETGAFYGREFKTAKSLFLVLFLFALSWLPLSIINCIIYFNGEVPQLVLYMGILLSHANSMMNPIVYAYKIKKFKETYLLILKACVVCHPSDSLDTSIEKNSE
How it was run: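 Human A3AR CHO cell membranes were pre-incubated 10–15 min with adenosine deaminase (0.12 IU/mL), then incubated with [3H]PSB-11 (1 nM) at rt, with 2.5% DMSO final. Nonspecific binding was defined with 100 µM R-PIA. Incubation ended by GF/B filtration with ice-cold 50 mM Tris-HCl (pH 7.4) rinses. Test compounds were run at 6–7 concentrations over 3 log units, in ≥3 independent experiments in duplicate.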

Adenosine receptor A2b [2] = target: T1, Adenosine receptor A2b; assay: biochemical
Adenosine receptor A2b [3] = target: T1, Adenosine receptor A2b; assay: Displacement of PSB-12105 from recombinant human adenosine A2B receptor expressed in CHO cell membranes preincubated for 30 mins followed by PSB-12105 addition measured after 20 mins by flow cytometric method; format: cell-based
How it was run: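 Live CHO-hA2B cells were pre-treated with ADA (2 U/mL, 2 h, 37°C), detached with 5 mM EDTA, and resuspended in HBSS with 2 U/mL ADA at 2.5×10^5 cells/well in 96-well format. Antagonists pre-incubated 30 min at 37°C, then fluorescent ligand (100 nM) added for 20 min at 37°C. 3-5 independent experiments in duplicate.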

IC50 (Adenosine receptor A2b [1]): 18.3 nM
Ki (Adenosine receptor A3): > 10000 nM
IC50 (Adenosine receptor A2b [2]): 0.534 nM
IC50 (Adenosine receptor A2b [3]): 0.739 nM
Structure (SMILES): CCCn1c(=O)[nH]c2nc(-c3ccc(S(=O)(=O)N4CCN(c5ccc(Cl)cc5)CC4)cc3)[nH]c2c1=O
